DNMT1 inh – blocks human DNA methyltransferase DNMT1; DNMT1 molecular beacon, Hinp1I cleavage, fluorescence; 360,000 compounds, 0.83% hits; AID 588458; inhibition (reported as % activation of signal), % at 10 µM; in the data active = inhibition above about 50%
SUMO1 PPI mod – SUMO1-SIM interaction modulation; 360,000 compounds, 0.33% hits; inhibition, % at 20 µM; SUMO1 binding to a labelled peptide, TR-FRET, 1 h; in the data active = inhibition above about 37%
LMPTP block – LMPTP (human) inhibition; 360,000 compounds, 0.22% hits; inhibition, % at 20 µM; recombinant LMPTP-A, OMFP fluorogenic substrate, fluorescence intensity; AID 651560;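 active = compounds that cut the enzyme signal by at least half of the control window in the single-dose screen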;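 also: plate controls were DMSO wells with enzyme plus substrate for no effect and substrate without enzyme for full effect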
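test system = LMPTP-A | amount = 0.625 nM LMPTP-A final | reagent = fluorogenic phosphatase substrate OMFP at 400 µM final | incubation = 50 min at room temperature | benchmarks = no-enzyme low control, uninhibited high control | medium = Bis-Tris pH 6.0, DTT, detergent | signal = fluorescence intensity of OMFP turnover product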
STEP inh – STEP (human) phosphatase inhibition; 360,000 compounds, 0.25% hits; P54829; inhibition, % at 20 µM; recombinant STEP, OMFP fluorogenic substrate, fluorescence; AID 588621;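 active = inhibition at 20 µM, scaled per plate between control wells, above about 37%, limit read from the data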;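 also: 0% = DMSO with enzyme and substrate and 100% = substrate only without enzyme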
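Assay system: isolated STEP enzyme / Timing: 20 min at room temperature, dark / Doses: 20 µM, 1% DMSO / Technique: fluorescence intensity, excitation 480 nm, emission 540 nm / Reagent: fluorogenic phosphatase substrate OMFP at 25 µM final / Measure: percent inhibition scaled to no-enzyme and uninhibited-enzyme controls, plate-pattern corrected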
Scp1 inh – inhibitors of human Scp-1 phosphatase | Q9GZU7 | Recombinant Scp1, phosphopeptide, malachite green phosphate absorbance | inhibition, % at 20 µM | 340,000 compounds, 0.88% hits;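 active = inhibition above about 50% at 20 µM, limit read from the data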;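 also: plate controls were DMSO wells with enzyme for no effect and wells lacking enzyme for full effect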
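Incubation: 45 min enzyme reaction at room temperature / System: truncated SCP-1 phosphatase (76-261aa) / Reagent: Phospho 17-mer peptide substrate / Buffer or medium: Acidic Tris acetate buffer with magnesium and detergent / Signal: absorbance at 630 nm / Doses: one concentration, 20 µM, with 1.0% DMSO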
NadD inh – blocks S. aureus nicotinate mononucleotide adenylyltransferase; purified NadD enzyme, colorimetric absorbance read-out; inhibition, % at 20 µM; 360,000 compounds, 0.78% hits; AID 602399; in the data active = inhibition above about 26%
Scp1 confirm – confirmation of human Scp-1 phosphatase inhibitors; recombinant SCP-1 catalytic domain, phosphate release, malachite green absorbance; inhibition, % at 20 µM; 2,500 compounds, 61% hits; shares compounds with Scp1 inh;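 also: plate controls were DMSO with enzyme for no effect and buffer wells lacking enzyme for full effect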
Scp-1 MG ctr – colorimetric interference in Scp-1 counter-screen; apparent inhibition (interference), % at 20 µM; 2,500 tested, under 10 active; Colorimetric interference counterscreen, malachite green absorbance 630 nm; shares compounds with Scp1 inh; AID 540313;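 also: compounds added after enzyme reaction finished so only phosphate colour detection is probed; plate controls were DMSO wells with completed Scp-1 reaction for no effect and substrate wells lacking enzyme for full effect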
Scp-1 Tm shift – Scp-1 (human) binding by thermal shift; shares compounds with Scp1 inh; Recombinant SCP1, Sypro Orange thermal shift Tm; thermal shift relative to vanadate control, % at 40 µM; 1,500 compounds, 25% hits; AID 540329;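 active = substances whose mean melting-temperature shift, as a percentage of the reference inhibitor's shift, reaches about 5.3%, limit read from the data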;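 also: 0% = Tm of DMSO wells and 100% = Tm with sodium orthovanadate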
* marks the source's active call; other numbers are inactive results; / = no result shown. Compounds with a hit are over-represented: about 2.3% of the library has one in this group of screens.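 The calls were made as follows, unless noted: active = inhibition of at least 30% at 20 µM; inactive = the rest.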

SMILES	DNMT1 inh	SUMO1 PPI mod	LMPTP block	STEP inh	Scp1 inh	NadD inh	Scp1 confirm	Scp-1 MG ctr	Scp-1 Tm shift
CC(Nc1ccc(F)cc1)=[N+](C)CCNS(=O)(=O)c1ccc(Cl)cc1	2	1	-1	-1	103*	9	89*	-11	-29
Cc1ccc2nc3c(cc(C(=O)NCCc4ccccc4)c(=N)n3CCN3CCOCC3)c(=O)n2c1	2	-8	10	8	-3	-7	/	/	/
Cc1cc(Br)ccc1OCC(=O)NNC(=O)c1ccc(NC(=O)C2CC2)cc1	12	-1	5	-1	61*	-4	9	-10	/
COc1ccc(NC(=O)CN(c2ccccc2)S(=O)(=O)N(C)C)cc1Cl	-1	6	1	-4	-13	-5	/	/	/
Cc1ccc(C(=O)C2CCN(S(=O)(=O)c3ccc(C(=O)O)cc3)CC2)cc1	0	3	-1	-2	-7	-5	/	/	/
CCSC1=N/C(=C\c2ccc(OC)cc2)C(=O)N1	4	-13	-1	-2	50*	-6	2	-3	/
CC1O[C@@H](OC2C(COC3OC(CO)C(O)[C@H](O)C3O)OC(OC3CC[C@]4(C)C(CC[C@@]5(C)[C@@H]4CC=C4[C@@H]6CC(C)(C)CC[C@]6(CO)C(O)C[C@]45C)C3(C)C)C(O)C2O)C(O)C(O)C1O (some centres undefined)	-1	10	8	3	55*	-13	25	-9	/
N#Cc1ccc(CN2CCN(C(=O)CN3C(=O)NC4(CCCC4)C3=O)CC2)cc1	3	-2	1	-1	-6	-5	/	/	/
COc1ccc(C2NC(=O)CCC2[N+](=O)[O-])cc1 (centres undefined)	3	-4	0	0	-5	1	/	/	/
Cc1ccc(OCc2ccc(C(=O)NCc3cccnc3)cc2)cc1C	2	2	2	5	-1	6	/	/	/
COc1ccc(OC)c(S(=O)(=O)N2CCC(C(=O)NCC3CCCO3)CC2)c1 (centres undefined)	3	11	-2	-2	92*	-23	-12	-9	/
CCCCC1(C)OC(=O)C(=Cc2ccc(-c3ccc(Cl)c(C(=O)O)c3)o2)C(=O)O1 (centres undefined)	37	17	0	11	60*	0	45*	-12	-28
O=C1CCCN1CC(O)CS(=O)(=O)Cc1ccc(Cl)cc1 (centres undefined)	1	2	-2	-1	-7	-9	0	-3	/
COc1cccc(CN2CCC2(C)C(=O)Nc2cnc3ccccc3c2)c1F (centres undefined)	-3	6	0	1	/	-3	/	/	/
CCCCn1c(-c2cccc(Br)c2)nc2cc3[nH]c(=O)c(C(C)C)nc3cc21	13	10	3	3	-3	14	/	/	/
O=C(O)C1CC=CCC1C(=O)N1CCc2ccccc21 (centres undefined)	33	-2	1	5	52*	9	49*	0	0
O=[N+]([O-])c1ccccc1CCc1ccccc1[N+](=O)[O-]	4	-4	2	0	-5	-1	/	/	/
COc1ccc([N+](=O)[O-])cc1CN1CCN(c2ncc(Cc3ccccc3)cn2)CC1	/	-9	-1	/	/	/	/	/	/
CCCCCCOC(=O)CC1CC(C(C)=O)C1(C)C (centres undefined)	1	5	0	-2	8	-4	/	/	/
N#Cc1c(SCC(=O)Nc2cccc(F)c2)sc2c(O)cc(=O)[nH]c12	29	7	26	12	58*	10	60*	-10	7.7*
Cc1cc2ncc(-c3cccs3)nc2cc1C	3	-23	2	-1	-4	-10	/	/	/
CC(C)NC(=O)c1cc2c(=O)n3ccccc3nc2s1	-3	5	0	-4	64*	-2	-19	-19	/
COc1cccc(-c2noc(Cn3nc(C(=O)O)c4ccccc4c3=O)n2)c1	-2	-9	1	2	-8	-3	/	/	/
Clc1cccc(-c2ccc(/C=N/n3cnnc3)o2)c1	6	-19	0	0	1	-6	/	/	/
O=C(COC(=O)c1ccccc1NC(=O)c1ccco1)Nc1ncc(Cl)cc1Cl	5	16	3	4	-7	7	/	/	/
SMILES	DNMT1 inh	SUMO1 PPI mod	LMPTP block	STEP inh	Scp1 inh	NadD inh	Scp1 confirm	Scp-1 MG ctr	Scp-1 Tm shift
OCCN1CCN(c2ncnc3c2ncn3[C@H]2CN(Cc3ccc(Cl)cc3)C[C@@H](CO)O2)CC1	4	1	-1	-3	/	-1	/	/	/
CCc1noc(C)c1C(=O)NNC(=O)c1ccccc1Cl	6	0	-1	2	-1	-1	/	/	/
CC[N+]1(CC)CC2CCC(C)(C1)C2(C)C (centres undefined)	0	3	-1	-4	53*	12	88*	-18	-6
CC(C)CC1Nc2ccc(C(=O)NCc3ccc4c(c3)OCO4)cc2NC1=O (centres undefined)	-1	-5	1	0	-10	-2	-5	-2	/
O=C(NNC(=O)c1ccc(NC(=O)c2ccccc2)cc1)Nc1ccccc1	14	-1	14	6	51*	-6	67*	-11	-12
COc1ccc(C2=[N+](C)CCn3cccc32)c(OC)c1	3	-1	0	2	103*	19	96*	-7	0
O=[N+]([O-])c1ccc(O)c(Nc2ncnc3ccc(Br)cc23)c1	0	-5	26	25	75*	9	42*	-18	14*
O=c1c(OC2OC(CO)C(O)C(O)C2O)c(-c2ccc(O)c(O)c2)oc2cc(O)cc(O)c12 (centres undefined)	8	-5	0	-1	-15	-1	2	-2	/
CCOC(=O)C1CCCN(C(=O)c2ccc(CS(=O)(=O)c3ccc(C)cc3)o2)C1 (centres undefined)	46	5	0	1	57*	7	55*	-11	5
CN1C(=O)/C(=C2\SC(=S)N(CCCCCC(=O)O)C2=O)c2ccccc21	3	-1	85*	98*	104*	7	68*	-18	3
CC(C)(C)OC(=O)N1CCCC1C(=O)NCCc1ccccc1 (centres undefined)	2	-4	-3	-2	97*	9	-4	-5	/
COc1ccc(NC(=O)N(C)C[C@H]2Oc3ccc(NC(=O)Nc4c(C)noc4C)cc3C(=O)N([C@H](C)CO)C[C@@H]2C)cc1	4	7	0	2	62*	-2	-3	-20	/
Cc1cc(C(=O)COC(=O)c2ccc(O)cc2O)c(C)n1C(C)C	-1	0	1	-1	-8	3	/	/	/
CC(C)Oc1ccc(C(=O)Nc2cccc(S(=O)(=O)N3CCCC3)c2)cc1	-1	2	0	1	-7	-4	/	/	/
